We go through five compounds from ChEMBL document CHEMBL1142192, “Natural polymorphisms in the human immunodeficiency virus type 2 protease can accelerate time to development of resistance to protease inhibitors” (Antimicrob Agents Chemother, 2007).

Common to all, as to format: functional, organism-based
The test system of assay [1] is Human immunodeficiency virus 1. Put plainly: Antiviral activity against HIV1 isolate 5512 with M36I/M and V82T mutation in CBMCs. The method in brief: (§1)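 PI-selected variants were obtained by weekly culture passage with escalating drug, 0.05 μM rising to 0.25–10 μM, and phenotyped at week 38. Cord blood mononuclear cells were infected for 2 h and plated onto fivefold drug dilutions from 0.00064 to 10 μM at 37°C, 5% CO₂. Cells were refed with drug on day 3. Day-7 culture-fluid RT activity gave IC50. Means come from at least two experiments, each in duplicate. Fold change is relative to wild-type virus.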

Assay [2] has as its system Human immunodeficiency virus 1. In words: Antiviral activity against HIV1 isolate 5512 with […] and M46L mutation in CBMCs. The method in brief:
as §1

Assay [3] has as its system Human immunodeficiency virus 2. In words: Antiviral activity against HIV2 isolate CBL20, CBL23, MVP15132 with […] and L99F mutation in CBMCs. The method in brief: as §1
The test system of assay [4] is Human immunodeficiency virus 2. Put plainly: Antiviral activity against HIV2 isolate CBL20, CBL23, MVP15132 with 182L mutation in CBMCs. The method in brief: as §1
Assay [5] deals with Human immunodeficiency virus 1. Put plainly: Antiviral activity against wild type HIV1 in CBMCs. The method in brief: (§2)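 Cord blood mononuclear cells were infected for 2 h with wild-type virus (HIV-1: subtype B clinical isolate 5512; HIV-2: isolates CBL-20, CBL-23, MVP-15132). Cells were plated onto fivefold drug dilutions (0.00064–10 μM) at 37°C, 5% CO₂, and refed with drug-containing medium on day 3. RT enzyme assay was run on day 7, and IC₅₀ fitted. Means of ≥2 independent experiments, each in duplicate.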

Assay [6] has as its system Human immunodeficiency virus 2. In words: Antiviral activity against HIV2 isolate CBL20, CBL23, MVP15132 with 150V mutation in CBMCs. The method in brief:
as §1

The test system of assay [7] is Human immunodeficiency virus 2. In words: Antiviral activity against HIV2 isolate CBL20, CBL23, MVP15132 with […] and L90M mutation in CBMCs. The method in brief: as §1
Assay [8] deals with Human immunodeficiency virus 2. In words: Antiviral activity against HIV2 isolate CBL20, CBL23, MVP15132 with 154M mutation in CBMCs. The method in brief:
as §1

The test system of assay [9] is Human immunodeficiency virus 2. Put plainly: Antiviral activity against HIV2 isolate CBL20, CBL23, MVP15132 with V62A and L99F mutation in CBMCs. The method in brief: as §1
For assay [10], the system named is Human immunodeficiency virus 1. In words: Antiviral activity against HIV1 isolate 5512 with D30N, […] and […] mutation in CBMCs. The method in brief: as §1
In assay [11] the test system is Human immunodeficiency virus 2. In words: Antiviral activity against wild type HIV2 in CBMCs. The method in brief: as §2
In assay [12] the test system is Human immunodeficiency virus 2. In words: Antiviral activity against HIV2 isolate CBL20, CBL23, MVP15132 with 182F mutation in CBMCs. The method in brief: as §1
For assay [13], the system named is Human immunodeficiency virus 2. Put plainly: Antiviral activity against HIV2 isolate CBL20, CBL23, MVP15132 with […] and […] mutation in CBMCs. The method in brief:
as §1

Usually IC50 stands for the concentration needed to halve the response being measured. Higher therefore signals weaker potency in that assay. For the compound `CC(C)CN(C[C@@H](O)[C@H](Cc1ccccc1)NC(=O)O[C@H]1CCOC1)S(=O)(=O)c1ccc(N)cc1` [AMPRENAVIR], the IC50 was 3 nM in assay [1]; 116 nM in assay [2]; > 10000 nM in assay [3]; 528 nM in [4]; 26 nM in assay [5]; > 10000 nM in assay [6]. Moreover, the half-maximal inhibitory concentration (IC50) was > 10000 nM in [7]; > 10000 nM in assay [8]; 98 nM in assay [9]; 19 nM in [10]; 440 nM in assay [11]; 965 nM in assay [12]. The IC50 in assay [13] is > 10000 nM.
Turning to `CC(C)(C)NC(=O)[C@@H]1CN(Cc2cccnc2)CCN1C[C@@H](O)C[C@@H](Cc1ccccc1)C(=O)N[C@H]1c2ccccc2C[C@H]1O` [INDINAVIR], the IC50 in assay [1] amounted to 14 nM; in [2], 45 nM; in assay [3], 825 nM; in [4], 64 nM; in assay [5] it was 27 nM; in [6] it was 72 nM. The IC50 in [7] was 1110 nM; in [8] it was 236 nM; in assay [9], 143 nM; in [10], 25 nM; in assay [11], 16 nM; in assay [12], 544 nM. In assay [13], the IC50 worked out at 388 nM.
With `Cc1cccc(C)c1OCC(=O)N[C@@H](Cc1ccccc1)[C@@H](O)C[C@H](Cc1ccccc1)NC(=O)[C@H](C(C)C)N1CCCNC1=O` [LOPINAVIR], the IC50 in assay [1] stood at 7 nM; in assay [2], 1 nM; in assay [3] it was 414 nM; in assay [4], 75 nM; in assay [5] it was 2 nM; in assay [6], 203 nM. Moreover, the IC50 in assay [7] is 524 nM; in assay [8], 481 nM; in assay [9] it was 496 nM; in assay [11], 4 nM; in assay [12], 145 nM; in [13] it was 375 nM.
Turning to `Cc1c(O)cccc1C(=O)N[C@@H](CSc1ccccc1)[C@H](O)CN1C[C@H]2CCCC[C@H]2C[C@H]1C(=O)NC(C)(C)C` [NELFINAVIR], the IC50 in [1] came out at 10 nM; in assay [2], 31 nM; in [3] it was 2240 nM; in [4], 106 nM; in assay [5], 14 nM; in assay [6] it was 132 nM. For the same compound, the IC50 amounted to 2560 nM in [7]; 624 nM in assay [8]; 961 nM in [9]; 677 nM in assay [10]; 64 nM in assay [11]; 244 nM in assay [12]. This compound returned an IC50 in assay [13] of 1750 nM.
Take `CCC[C@@]1(CCc2ccccc2)CC(O)=C([C@H](CC)c2cccc(NS(=O)(=O)c3ccc(C(F)(F)F)cn3)c2)C(=O)O1` [TIPRANAVIR]: the IC50 in [1] is 192 nM; in [2], 42 nM; in assay [3] it was 2910 nM; in assay [4], 4440 nM; in [5], 92 nM; in [6], 316 nM. Further, the IC50 was found to be 145 nM in assay [7]; 1110 nM in assay [8]; 524 nM in [9]; 1 nM in assay [10]; 160 nM in assay [11]; 306 nM in [12]. The midpoint of inhibition in assay [13], the IC50, lay at 2030 nM.
